Assay results taken from ChEMBL document CHEMBL1152560, “Substituted 2-arylbenzothiazoles as kinase inhibitors: hit-to-lead optimization” (Bioorg Med Chem, 2009).

Experiments:
[1] = molecular target: Serine/threonine-protein kinase pim-1 (Homo sapiens) (UniProt P11309); assay: Residual activity of PIM1 at 10 uM by microplate scintillation counting
[2] = molecular target: Protein-tyrosine kinase 2-beta (Homo sapiens) (UniProt Q14289); assay: Residual activity of PYK2 at 1 uM by microplate scintillation counting
[3] = molecular target: T1, Interleukin-1 receptor-associated kinase 4 (Homo sapiens) (UniProt Q9NWZ3); assay: Residual activity of IRAK4 at 0.1 uM by microplate scintillation counting
T1 sequence (whole entry): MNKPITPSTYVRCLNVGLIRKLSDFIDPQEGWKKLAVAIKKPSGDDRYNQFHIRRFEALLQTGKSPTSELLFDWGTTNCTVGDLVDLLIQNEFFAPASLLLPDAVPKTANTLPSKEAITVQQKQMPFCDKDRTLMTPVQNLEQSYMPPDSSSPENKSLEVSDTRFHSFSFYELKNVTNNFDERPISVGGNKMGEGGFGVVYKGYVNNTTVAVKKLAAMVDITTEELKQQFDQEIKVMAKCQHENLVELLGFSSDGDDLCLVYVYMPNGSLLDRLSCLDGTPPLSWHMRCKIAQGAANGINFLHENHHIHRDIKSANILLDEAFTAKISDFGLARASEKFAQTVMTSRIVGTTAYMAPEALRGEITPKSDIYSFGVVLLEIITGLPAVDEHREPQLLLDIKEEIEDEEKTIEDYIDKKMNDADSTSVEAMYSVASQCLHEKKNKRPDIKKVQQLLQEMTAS

[4] = molecular target: Mitogen-activated protein kinase 14 (Homo sapiens) (UniProt Q16539); assay: Residual activity of p38alpha at 0.1 uM by microplate scintillation counting
Aurora kinase B = Aurora kinase B (Homo sapiens, UniProt Q96GD4); assay: Inhibition of Aurora-B by microplate scintillation counting
How it was run: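 Substrates: tetra(LRRWSLG) for Aurora A/B; poly(Ala,Glu,Lys,Tyr)6:2:5:1 for PDGFRβ; poly(Glu,Tyr)4:1 for TIE2 and VEGFR2. Stopped with 2% H3PO4.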

[5] = molecular target: SRSF protein kinase 1 (Homo sapiens) (UniProt Q96SB4); assay: Residual activity of SRPK1 at 0.1 uM by microplate scintillation counting
[6] = molecular target: Proto-oncogene tyrosine-protein kinase ROS (Homo sapiens) (UniProt P08922); assay: Residual activity of ROS at 1 uM by microplate scintillation counting
[7] = molecular target: Tyrosine-protein kinase Blk (Homo sapiens) (UniProt P51451); assay: Residual activity of BLK at 10 uM by microplate scintillation counting
[8] = molecular target: CDK9/cyclin T1 (Homo sapiens) (UniProt O60563+P50750); assay: Residual activity of CDK9/Cyclin T at 0.1 uM by microplate scintillation counting; format: protein-complex assay
[9] = molecular target: Serine/threonine-protein kinase SIK2 (Homo sapiens) (UniProt Q9H0K1); assay: Residual activity of SNF1LK2 at 10 uM by microplate scintillation counting
[10] = molecular target: Ribosomal protein S6 kinase alpha-6 (Homo sapiens) (UniProt Q9UK32); assay: Residual activity of RPS6KA6 at 1 uM by microplate scintillation counting
[11] = test system: T2, Receptor-type tyrosine-protein kinase FLT3 (Homo sapiens), P36888 [D835Y]; assay: Residual activity of FLT3 D835Y mutant at 10 uM by microplate scintillation counting
T2 sequence (whole entry): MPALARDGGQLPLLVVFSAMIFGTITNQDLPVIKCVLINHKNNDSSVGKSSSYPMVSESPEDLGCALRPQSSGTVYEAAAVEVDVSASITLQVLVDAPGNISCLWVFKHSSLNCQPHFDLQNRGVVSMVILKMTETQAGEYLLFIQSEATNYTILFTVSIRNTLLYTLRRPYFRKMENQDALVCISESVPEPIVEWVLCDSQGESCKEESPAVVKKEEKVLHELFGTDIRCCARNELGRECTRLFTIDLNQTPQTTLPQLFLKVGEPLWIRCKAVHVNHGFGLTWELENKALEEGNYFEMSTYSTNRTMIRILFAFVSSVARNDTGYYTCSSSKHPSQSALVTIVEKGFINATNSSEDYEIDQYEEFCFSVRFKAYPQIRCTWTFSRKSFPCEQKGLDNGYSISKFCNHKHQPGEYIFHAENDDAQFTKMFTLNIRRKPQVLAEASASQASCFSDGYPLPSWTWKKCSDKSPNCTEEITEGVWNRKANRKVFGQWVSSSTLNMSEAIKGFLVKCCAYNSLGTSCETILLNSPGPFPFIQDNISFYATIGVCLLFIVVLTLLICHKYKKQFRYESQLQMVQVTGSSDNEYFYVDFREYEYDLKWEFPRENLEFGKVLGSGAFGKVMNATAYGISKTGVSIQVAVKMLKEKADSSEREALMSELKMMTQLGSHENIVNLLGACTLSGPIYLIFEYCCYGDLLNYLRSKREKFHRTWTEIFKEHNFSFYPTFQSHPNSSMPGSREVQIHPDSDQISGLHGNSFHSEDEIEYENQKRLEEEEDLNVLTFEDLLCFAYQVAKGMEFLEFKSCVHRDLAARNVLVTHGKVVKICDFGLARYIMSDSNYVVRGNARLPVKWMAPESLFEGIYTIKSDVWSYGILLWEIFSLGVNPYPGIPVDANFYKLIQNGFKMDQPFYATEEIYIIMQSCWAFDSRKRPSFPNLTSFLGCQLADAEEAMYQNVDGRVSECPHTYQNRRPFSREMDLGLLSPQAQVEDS

[12] = molecular target: T3, MAP kinase-activated protein kinase 5 (Homo sapiens) (UniProt Q8IW41); assay: Residual activity of MAPKAPK5 at 0.1 uM by microplate scintillation counting
T3 sequence (whole entry): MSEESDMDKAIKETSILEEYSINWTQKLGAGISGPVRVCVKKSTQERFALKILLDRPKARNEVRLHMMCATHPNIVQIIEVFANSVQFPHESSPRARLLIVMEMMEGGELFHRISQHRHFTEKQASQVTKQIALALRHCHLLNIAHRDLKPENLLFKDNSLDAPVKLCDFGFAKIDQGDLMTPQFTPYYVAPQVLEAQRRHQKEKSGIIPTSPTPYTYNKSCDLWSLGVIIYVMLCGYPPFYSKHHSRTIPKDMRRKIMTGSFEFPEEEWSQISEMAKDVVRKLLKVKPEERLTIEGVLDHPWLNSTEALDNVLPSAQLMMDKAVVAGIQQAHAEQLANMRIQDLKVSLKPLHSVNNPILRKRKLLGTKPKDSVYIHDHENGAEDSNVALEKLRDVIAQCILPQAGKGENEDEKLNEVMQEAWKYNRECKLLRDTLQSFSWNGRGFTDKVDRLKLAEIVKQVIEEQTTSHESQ

[13] = molecular target: Death-associated protein kinase 2 (Homo sapiens) (UniProt Q9UIK4); assay: Residual activity of DAPK2 at 0.1 uM by microplate scintillation counting
[14] = molecular target: High affinity nerve growth factor receptor (Homo sapiens) (UniProt P04629); assay: Residual activity of TRK-A at 1 uM by microplate scintillation counting
[15] = molecular target: Mitogen-activated protein kinase 11 (Homo sapiens) (UniProt Q15759); assay: Residual activity of p38beta at 1 uM by microplate scintillation counting

Chain of Protein-tyrosine kinase 2-beta (Homo sapiens) (Q14289 whole entry, looked up): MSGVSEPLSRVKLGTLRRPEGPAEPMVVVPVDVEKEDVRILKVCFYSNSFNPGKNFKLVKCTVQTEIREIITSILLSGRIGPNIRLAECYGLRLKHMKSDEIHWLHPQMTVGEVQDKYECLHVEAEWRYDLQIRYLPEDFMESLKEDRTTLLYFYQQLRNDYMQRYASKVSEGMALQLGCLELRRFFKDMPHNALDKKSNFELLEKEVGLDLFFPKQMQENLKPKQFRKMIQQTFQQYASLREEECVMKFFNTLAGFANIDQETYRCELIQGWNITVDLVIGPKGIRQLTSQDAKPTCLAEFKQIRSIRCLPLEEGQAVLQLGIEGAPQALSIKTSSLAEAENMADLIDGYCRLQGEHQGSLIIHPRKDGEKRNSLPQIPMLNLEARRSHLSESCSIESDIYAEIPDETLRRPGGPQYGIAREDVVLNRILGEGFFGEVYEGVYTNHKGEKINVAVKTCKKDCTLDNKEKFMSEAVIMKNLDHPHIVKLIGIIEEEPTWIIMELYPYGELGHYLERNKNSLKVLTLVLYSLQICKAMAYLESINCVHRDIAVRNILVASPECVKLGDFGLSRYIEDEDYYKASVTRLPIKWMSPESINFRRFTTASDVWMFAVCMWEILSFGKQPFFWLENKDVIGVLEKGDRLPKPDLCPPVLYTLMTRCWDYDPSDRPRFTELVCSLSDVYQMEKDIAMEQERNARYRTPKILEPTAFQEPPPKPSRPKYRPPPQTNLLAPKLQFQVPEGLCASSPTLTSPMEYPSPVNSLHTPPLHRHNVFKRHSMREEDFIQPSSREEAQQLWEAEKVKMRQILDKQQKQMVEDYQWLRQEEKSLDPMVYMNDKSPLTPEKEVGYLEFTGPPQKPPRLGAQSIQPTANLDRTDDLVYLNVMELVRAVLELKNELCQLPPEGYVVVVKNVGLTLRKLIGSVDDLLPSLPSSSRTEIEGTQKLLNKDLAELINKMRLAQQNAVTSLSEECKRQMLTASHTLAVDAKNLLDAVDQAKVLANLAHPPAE
Chain of Aurora kinase B (Q96GD4 whole entry): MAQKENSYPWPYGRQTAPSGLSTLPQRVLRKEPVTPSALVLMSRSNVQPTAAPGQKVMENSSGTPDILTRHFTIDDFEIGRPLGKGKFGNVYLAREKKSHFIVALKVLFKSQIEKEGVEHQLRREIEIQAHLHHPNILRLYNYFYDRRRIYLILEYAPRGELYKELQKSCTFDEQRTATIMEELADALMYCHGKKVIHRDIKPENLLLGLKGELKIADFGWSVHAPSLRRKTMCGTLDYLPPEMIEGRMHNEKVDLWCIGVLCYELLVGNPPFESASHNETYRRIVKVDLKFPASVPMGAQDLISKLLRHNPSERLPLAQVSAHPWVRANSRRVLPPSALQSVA
Chain of Tyrosine-protein kinase Blk (Homo sapiens) (P51451 2-505 limits assumed): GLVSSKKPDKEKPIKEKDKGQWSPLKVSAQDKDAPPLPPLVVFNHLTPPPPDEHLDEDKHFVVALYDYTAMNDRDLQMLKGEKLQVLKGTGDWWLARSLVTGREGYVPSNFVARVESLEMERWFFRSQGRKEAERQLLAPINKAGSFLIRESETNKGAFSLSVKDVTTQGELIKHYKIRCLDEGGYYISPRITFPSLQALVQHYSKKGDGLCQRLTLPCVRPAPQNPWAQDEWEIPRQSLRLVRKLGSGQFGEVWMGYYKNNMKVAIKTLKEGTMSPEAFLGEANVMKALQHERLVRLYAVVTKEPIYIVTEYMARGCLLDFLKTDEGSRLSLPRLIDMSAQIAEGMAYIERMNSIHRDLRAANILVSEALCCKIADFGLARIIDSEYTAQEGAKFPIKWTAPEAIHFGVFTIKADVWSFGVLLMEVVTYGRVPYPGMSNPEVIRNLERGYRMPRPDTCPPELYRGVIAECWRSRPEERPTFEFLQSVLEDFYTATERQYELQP
Chain of Proto-oncogene tyrosine-protein kinase ROS (Homo sapiens) (P08922 whole entry): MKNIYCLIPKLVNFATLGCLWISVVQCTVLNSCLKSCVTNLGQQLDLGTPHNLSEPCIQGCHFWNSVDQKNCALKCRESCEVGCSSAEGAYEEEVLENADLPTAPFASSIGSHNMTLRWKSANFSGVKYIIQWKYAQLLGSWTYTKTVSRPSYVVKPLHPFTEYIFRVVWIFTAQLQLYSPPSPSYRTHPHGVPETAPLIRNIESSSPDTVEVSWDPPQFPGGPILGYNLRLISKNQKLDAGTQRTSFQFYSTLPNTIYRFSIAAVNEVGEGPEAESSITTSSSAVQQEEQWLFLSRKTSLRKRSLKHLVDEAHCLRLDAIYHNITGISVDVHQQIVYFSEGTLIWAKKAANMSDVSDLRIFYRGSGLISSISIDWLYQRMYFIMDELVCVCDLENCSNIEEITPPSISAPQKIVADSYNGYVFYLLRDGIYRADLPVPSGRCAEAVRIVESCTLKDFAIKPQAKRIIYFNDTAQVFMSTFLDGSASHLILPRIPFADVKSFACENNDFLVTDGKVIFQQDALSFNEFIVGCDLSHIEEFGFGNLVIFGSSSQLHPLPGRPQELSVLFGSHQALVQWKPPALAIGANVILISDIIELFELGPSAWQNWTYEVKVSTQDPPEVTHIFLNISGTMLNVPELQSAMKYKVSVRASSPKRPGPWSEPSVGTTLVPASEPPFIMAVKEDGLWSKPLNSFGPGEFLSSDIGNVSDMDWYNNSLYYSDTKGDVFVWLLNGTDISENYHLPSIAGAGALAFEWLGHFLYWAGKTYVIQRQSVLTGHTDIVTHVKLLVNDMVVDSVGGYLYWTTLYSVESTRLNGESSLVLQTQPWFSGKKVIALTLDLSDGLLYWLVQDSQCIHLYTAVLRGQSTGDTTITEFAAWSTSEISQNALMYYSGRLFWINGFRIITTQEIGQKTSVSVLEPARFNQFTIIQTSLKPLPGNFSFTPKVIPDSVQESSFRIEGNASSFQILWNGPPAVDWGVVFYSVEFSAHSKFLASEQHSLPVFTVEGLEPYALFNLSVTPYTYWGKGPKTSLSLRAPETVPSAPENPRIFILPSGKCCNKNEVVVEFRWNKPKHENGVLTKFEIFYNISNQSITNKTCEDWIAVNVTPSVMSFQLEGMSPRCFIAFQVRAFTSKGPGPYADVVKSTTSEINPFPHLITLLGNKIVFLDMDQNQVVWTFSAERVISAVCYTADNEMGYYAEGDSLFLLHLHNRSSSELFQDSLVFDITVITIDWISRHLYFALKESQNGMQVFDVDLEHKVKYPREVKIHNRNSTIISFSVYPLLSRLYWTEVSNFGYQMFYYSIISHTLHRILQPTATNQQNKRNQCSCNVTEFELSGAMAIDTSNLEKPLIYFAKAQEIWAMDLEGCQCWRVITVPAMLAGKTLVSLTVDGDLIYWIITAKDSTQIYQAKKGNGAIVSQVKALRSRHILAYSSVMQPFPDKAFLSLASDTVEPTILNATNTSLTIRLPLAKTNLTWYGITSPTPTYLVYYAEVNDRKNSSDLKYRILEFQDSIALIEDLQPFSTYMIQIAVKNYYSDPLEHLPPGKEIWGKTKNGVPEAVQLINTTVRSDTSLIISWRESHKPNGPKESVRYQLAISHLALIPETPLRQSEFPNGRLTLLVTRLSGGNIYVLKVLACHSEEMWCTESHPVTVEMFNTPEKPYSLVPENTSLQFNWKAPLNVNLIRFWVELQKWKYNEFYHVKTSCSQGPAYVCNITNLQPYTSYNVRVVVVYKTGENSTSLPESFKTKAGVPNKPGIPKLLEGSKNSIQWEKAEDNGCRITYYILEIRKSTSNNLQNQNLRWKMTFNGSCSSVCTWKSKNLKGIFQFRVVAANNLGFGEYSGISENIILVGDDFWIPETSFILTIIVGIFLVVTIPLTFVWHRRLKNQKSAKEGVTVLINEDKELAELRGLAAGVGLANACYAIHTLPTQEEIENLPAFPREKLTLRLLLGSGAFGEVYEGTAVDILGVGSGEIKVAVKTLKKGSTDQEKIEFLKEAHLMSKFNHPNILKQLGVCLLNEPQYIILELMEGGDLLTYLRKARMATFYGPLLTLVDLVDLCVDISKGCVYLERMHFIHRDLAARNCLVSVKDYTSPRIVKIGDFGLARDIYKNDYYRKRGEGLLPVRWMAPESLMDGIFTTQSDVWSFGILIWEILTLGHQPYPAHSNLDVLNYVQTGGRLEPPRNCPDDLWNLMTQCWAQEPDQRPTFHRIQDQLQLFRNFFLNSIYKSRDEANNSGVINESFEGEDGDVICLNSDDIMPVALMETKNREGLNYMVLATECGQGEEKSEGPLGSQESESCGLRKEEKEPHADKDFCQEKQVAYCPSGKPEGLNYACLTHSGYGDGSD
Chain of Serine/threonine-protein kinase SIK2 (Homo sapiens) (Q9H0K1 whole entry, looked up): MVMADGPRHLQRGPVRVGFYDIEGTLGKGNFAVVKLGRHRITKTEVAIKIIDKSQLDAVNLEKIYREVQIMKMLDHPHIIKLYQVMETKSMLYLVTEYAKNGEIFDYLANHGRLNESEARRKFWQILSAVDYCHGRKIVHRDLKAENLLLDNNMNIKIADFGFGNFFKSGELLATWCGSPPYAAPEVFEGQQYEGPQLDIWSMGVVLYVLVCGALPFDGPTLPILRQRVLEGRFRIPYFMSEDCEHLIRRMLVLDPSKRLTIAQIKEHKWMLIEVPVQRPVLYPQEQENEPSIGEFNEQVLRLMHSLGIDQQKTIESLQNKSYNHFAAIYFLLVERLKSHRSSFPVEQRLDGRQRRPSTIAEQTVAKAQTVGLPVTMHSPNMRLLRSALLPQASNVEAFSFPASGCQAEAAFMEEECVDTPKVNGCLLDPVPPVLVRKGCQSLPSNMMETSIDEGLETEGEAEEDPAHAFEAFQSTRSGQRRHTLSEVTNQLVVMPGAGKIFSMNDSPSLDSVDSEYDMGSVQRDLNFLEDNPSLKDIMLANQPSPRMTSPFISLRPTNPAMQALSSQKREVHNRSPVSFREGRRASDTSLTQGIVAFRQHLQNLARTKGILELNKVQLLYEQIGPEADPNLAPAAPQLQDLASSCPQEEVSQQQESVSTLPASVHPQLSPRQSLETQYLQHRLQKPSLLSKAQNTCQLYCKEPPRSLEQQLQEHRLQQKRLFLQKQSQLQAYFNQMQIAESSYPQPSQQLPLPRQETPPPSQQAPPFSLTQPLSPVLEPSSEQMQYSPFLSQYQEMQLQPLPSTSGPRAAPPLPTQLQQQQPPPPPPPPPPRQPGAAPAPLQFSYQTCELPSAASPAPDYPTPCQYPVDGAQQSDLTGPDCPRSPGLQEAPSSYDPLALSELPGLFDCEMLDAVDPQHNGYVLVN

Structure (SMILES): COc1cc2c(Oc3ccc(-c4nc5ccccc5s4)cc3)ncnc2cc1OCCCN1CCN(C)CC1
- residual activity [1]: 124%
- residual activity [2]: 97%
- residual activity [3]: 100%
- residual activity [4]: 93%
- IC50 (Aurora kinase B): 63 nM
- residual activity [5]: 96%
- residual activity [6]: 97%
- residual activity [7]: 34%
- residual activity [8]: 101%
- residual activity [9]: 141%
- residual activity [10]: 101%
- residual activity [11]: 19%
- residual activity [12]: 124%
- residual activity [13]: 81%
- residual activity [14]: 83%
- residual activity [15]: 126%

Structure (SMILES): COc1cc2c(Oc3ccc(-c4nc5ccccc5s4)cc3)ncnc2cc1OCCCN1CCCC1
- residual activity [1]: 74%
- residual activity [2]: 109%
- residual activity [3]: 96%
- residual activity [4]: 100%
- IC50 (Aurora kinase B): 162 nM
- residual activity [5]: 103%
- residual activity [6]: 98%
- residual activity [7]: 33%
- residual activity [8]: 94%
- residual activity [9]: 107%
- residual activity [10]: 95%
- residual activity [11]: 48%
- residual activity [12]: 97%
- residual activity [13]: 96%
- residual activity [14]: 72%
- residual activity [15]: 125%

Structure (SMILES): COc1cc2c(Oc3ccc(-c4nc5ccccc5s4)cc3F)ncnc2cc1OCCCN1CCN(C)CC1
- residual activity [1]: 97%
- residual activity [2]: 105%
- residual activity [3]: 101%
- residual activity [4]: 101%
- IC50 (Aurora kinase B): 130 nM
- residual activity [5]: 91%
- residual activity [6]: 102%
- residual activity [7]: 10%
- residual activity [8]: 91%
- residual activity [9]: 241%
- residual activity [10]: 97%
- residual activity [11]: 18%
- residual activity [12]: 95%
- residual activity [13]: 85%
- residual activity [14]: 86%
- residual activity [15]: 129%
